Our source for the Activity, inhibition and IC50 values is ChEMBL document CHEMBL2440054, “Largazole Arrests Cell Cycle at G1 Phase and Triggers Proteasomal Degradation of E2F1 in Lung Cancer Cells” (ACS Med Chem Lett, 2013).

Active and inactive are the calls of the source. No cut-off for these calls is given here.

For test [1], the target named is Transcription factor E2F1 (Homo sapiens) (UniProt Q01094). Nature of the test: Induction of E2F1 ubiquitination in human A549 cells at 0.1 uM after 8 hrs by immunoprecipitation and Western blotting analysis. Format: cell-based. The gist of the method: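 Lysates of A549 cells given 0.1 μM largazole for 8 h were immunoprecipitated with anti-E2F1 and probed by Western blot with anti-ubiquitin.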
Chain of Transcription factor E2F1 (Homo sapiens) (Q01094 whole entry): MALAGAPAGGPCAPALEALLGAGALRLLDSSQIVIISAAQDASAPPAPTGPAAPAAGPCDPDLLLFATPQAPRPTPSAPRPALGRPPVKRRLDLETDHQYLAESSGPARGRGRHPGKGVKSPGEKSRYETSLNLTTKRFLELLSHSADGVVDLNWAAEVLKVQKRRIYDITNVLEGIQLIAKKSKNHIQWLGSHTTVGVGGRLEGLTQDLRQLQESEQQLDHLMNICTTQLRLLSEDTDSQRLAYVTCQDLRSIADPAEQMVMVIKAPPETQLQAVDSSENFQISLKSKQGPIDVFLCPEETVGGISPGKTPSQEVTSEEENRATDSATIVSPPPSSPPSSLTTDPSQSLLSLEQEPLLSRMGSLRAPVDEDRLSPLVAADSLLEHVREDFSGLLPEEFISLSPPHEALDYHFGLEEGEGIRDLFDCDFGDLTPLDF
Background: In western blotting, separated proteins are transferred to a membrane and probed.

Test [2] deals with A549. Nature of the test: Downregulation of E2F1 in human A549 cell cytoplasm at 0.1 uM after 6 to 24 hrs by Western blotting analysis. Format: functional, cell-based. Summed up: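 A549 cells exposed to 0.1 μM largazole for indicated times. Cytoplasmic and nuclear fractions separated, then Western blotted for E2F1.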
The target in test [3] is Transcription factor E2F1 (Homo sapiens) (UniProt Q01094). Nature of the test: Induction of E2F1 degradation in human 95-D cells at 0.1 uM after 12 to 24 hrs by Western blotting analysis. Format: cell-based. Summed up:
(§1)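 Each cell line (16-HBE, 95D, L78, H1975, H460) treated with 0.1 μM largazole for indicated times. Lysates Western blotted for E2F1.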

For test [4] the target is unchanged. Nature of the test: Induction of E2F1 degradation in human NCI-H1975 cells at 0.1 uM after 12 to 24 hrs by Western blotting analysis. It counts as cell-based. The gist of the method: as §1
Test [5] deals with A549. Nature of the test: Downregulation of E2F1 protein expression in human A549 cells after 12 hrs by Western blotting analysis. Format: functional, cell-based. Summed up:
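A549 cells treated with 0.1 μM largazole over a time course, or with a range of concentrations for 12 h. Lysates Western blotted for E2F1.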

Test [6] deals with T1, Retinoblastoma-associated protein (Homo sapiens) (UniProt P06400).
T1 sequence (whole entry): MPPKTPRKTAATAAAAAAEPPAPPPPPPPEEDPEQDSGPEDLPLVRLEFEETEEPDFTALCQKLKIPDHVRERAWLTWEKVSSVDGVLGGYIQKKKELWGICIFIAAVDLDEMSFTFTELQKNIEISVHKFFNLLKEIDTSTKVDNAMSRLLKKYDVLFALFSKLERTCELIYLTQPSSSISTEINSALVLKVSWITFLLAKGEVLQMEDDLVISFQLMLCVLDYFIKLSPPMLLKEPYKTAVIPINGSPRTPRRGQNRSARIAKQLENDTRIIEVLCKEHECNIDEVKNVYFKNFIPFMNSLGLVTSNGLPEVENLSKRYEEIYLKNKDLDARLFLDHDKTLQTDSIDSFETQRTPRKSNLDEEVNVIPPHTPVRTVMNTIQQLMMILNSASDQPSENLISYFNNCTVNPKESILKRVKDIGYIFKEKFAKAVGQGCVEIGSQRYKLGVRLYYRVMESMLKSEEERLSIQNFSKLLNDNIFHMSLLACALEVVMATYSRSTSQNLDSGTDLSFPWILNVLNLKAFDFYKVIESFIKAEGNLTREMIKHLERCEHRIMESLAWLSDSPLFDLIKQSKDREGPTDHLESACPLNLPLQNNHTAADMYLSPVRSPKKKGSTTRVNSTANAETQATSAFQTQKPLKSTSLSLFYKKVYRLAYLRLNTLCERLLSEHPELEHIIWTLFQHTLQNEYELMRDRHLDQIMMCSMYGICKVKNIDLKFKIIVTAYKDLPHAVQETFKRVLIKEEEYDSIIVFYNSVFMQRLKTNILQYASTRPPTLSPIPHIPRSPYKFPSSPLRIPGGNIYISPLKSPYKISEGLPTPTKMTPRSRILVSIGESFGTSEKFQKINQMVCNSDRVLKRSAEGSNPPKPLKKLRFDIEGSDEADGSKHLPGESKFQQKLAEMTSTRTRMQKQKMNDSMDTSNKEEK
Nature of the test: Dephosphorylation of Rb in human A549 cells assessed as increase in E2F1-HDAC1 interaction at 0.1 uM after 8 hrs by immunoprecipitation and Western blotting analysis. Format: cell-based. The gist of the method: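 A549 cells treated with 0.1 μM largazole for 8 h and lysed. Lysates immunoprecipitated, then Western blotted with the indicated antibodies.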

The subject of test [7] is A549. Nature of the test: Upregulation of p21 protein expression in human A549 cells at 0.1 uM after 6 hrs by Western blotting analysis in presence of Hsp90 inhibitor 17-AAG. Format: functional, cell-based. Summed up:
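A549 cells treated 6 h with 0.1 μM, with or without 1 μM 17-AAG, then lysed and Western blotted. p21 quantified by densitometry and normalized to β-actin.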

The test system of test [8] is A549. Nature of the test: Effect on CDK2 protein expression in human A549 cells at 0.1 uM after 6 to 36 hrs by Western blotting analysis. Format: functional, cell-based. Summed up: (§2)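 A549 cells exposed to 0.1 μM largazole over a time course, lysed, and Western blotted for cyclin D1, CDK2, CDK4, p21 and p27.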
Test [9] has as its system A549. Nature of the test: Effect on cyclin D1 protein expression in human A549 cells at 0.1 uM after 6 to 36 hrs by Western blotting analysis. It counts as functional, cell-based. Summed up: as §2
The test system of test [10] is A549. Nature of the test: Upregulation of p21 protein expression in human A549 cells at 0.1 uM after 6 hrs by Western blotting analysis. It counts as functional, cell-based. Summed up: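 A549 cells exposed to 0.1 μM over a time course, then lysed and Western blotted for G1 regulators including p21 and p27.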
Test [11] deals with A549. Nature of the test: Induction of apoptosis in human A549 cells assessed as increase in PARP cleavage at 0.1 uM after 48 hrs by Western blotting analysis. Format: functional, cell-based. Summed up: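 A549 cells exposed to 0.1 μM for a time course, then lysed and Western blotted. Read-outs are pro- and cleaved caspase-9, pro- and active caspase-3, and cleaved PARP.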

In test [12] the test system is A549. Nature of the test: Induction of apoptosis in human A549 cells at 0.3 to 1 uM after 48 hrs by Annexin V and propidium iodide staining-based flow cytometric analysis relative to control. It counts as functional. Summed up:
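A549 cells treated for 48 h at 0.3 to 1 μM, stained with Annexin V/PI and analysed by flow cytometry for the apoptotic fraction.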
A general note: In flow cytometry, cells or beads pass a laser one at a time.

The test system of test [13] is NCI-H460. Nature of the test: Cell cycle arrest in human NCI-H460 cells assessed as accumulation at S phase at 0.1 uM after 24 hrs by propidium iodide staining-based flow cytometric analysis (reference value: 31.6%). Format: functional.
Test [14] concerns NCI-H460. Nature of the test: Cell cycle arrest in human NCI-H460 cells assessed as accumulation at S phase at 0.06 uM after 24 hrs by propidium iodide staining-based flow cytometric analysis (reference value: 31.6%). It counts as functional.
For test [15], the system named is A549. Nature of the test: Cell cycle arrest in human A549 cells assessed as accumulation at S phase at 0.1 uM after 24 hrs by propidium iodide staining-based flow cytometric analysis (reference value: 48%). Format: functional.
Test [16] deals with A549. Nature of the test: Cytotoxicity against human A549 cells assessed as inhibition of colony formation pretreated for 24 hrs followed by seeding measured after 10 days by clonogenic assay. Format: functional, cell-based. Summed up:
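Soft-agar clonogenic assay. Cells pretreated 24 h with largazole or DMSO, then seeded in 0.3% soft agar upper layer over 0.6% soft agar lower layer. Colonies counted by microscope after 10 days. Mean ± SD of three independent experiments.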

In test [17] the test system is NCI-H460. Nature of the test: Cytotoxicity against human NCI-H460 cells after 48 hrs by CCK-8 assay. Format: functional, cell-based. As to conditions: NCI-H460, 48 h. Summed up:
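Cells treated with a range of largazole concentrations for 48 h. Proliferation read by CCK-8 assay; IC50 derived from the concentration series.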
(Tetrazolium assays rely on reduction of a dye to a coloured formazan, in cell work by metabolically active cells.)

Test [18] deals with Histone deacetylase 1 (Homo sapiens) (UniProt Q13547). To be noted: A549, 0.1 uM.
Chain of Histone deacetylase 1 (Homo sapiens) (Q13547 whole entry): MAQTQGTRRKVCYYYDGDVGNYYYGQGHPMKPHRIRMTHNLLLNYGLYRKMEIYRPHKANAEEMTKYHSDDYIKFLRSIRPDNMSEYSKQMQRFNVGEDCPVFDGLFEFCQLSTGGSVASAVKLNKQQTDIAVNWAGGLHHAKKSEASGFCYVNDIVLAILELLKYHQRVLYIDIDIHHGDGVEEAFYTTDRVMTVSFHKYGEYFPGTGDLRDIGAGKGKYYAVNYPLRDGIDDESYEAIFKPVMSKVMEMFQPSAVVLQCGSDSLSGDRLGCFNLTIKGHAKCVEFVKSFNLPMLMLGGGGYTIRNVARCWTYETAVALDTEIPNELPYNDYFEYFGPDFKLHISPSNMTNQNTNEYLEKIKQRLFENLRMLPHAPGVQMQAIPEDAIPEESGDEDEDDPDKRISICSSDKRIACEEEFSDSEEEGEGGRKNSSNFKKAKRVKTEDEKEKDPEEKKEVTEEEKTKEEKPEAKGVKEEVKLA
For test [19] the target is unchanged. As to conditions: NCI-H460, 0.1 uM.
Test [20] shares this target. To be noted: A549, 0.01 to 1 uM.

`CCCCCCCC(=O)SCC/C=C/[C@@H]1CC(=O)NCc2nc(cs2)C2=N[C@@](C)(CS2)C(=O)N[C@@H](C(C)C)C(=O)O1` [LARGAZOLE]: the result (in test [1]; in the test on A549 [2]; in test [3]; in test [4]; in test [6]; in the test with A549 [10]) was Active. In the test on A549 [11], the result was Active. Moreover, the Activity entry in the test on A549 [5] is “Dose-dependent effect”; in the test on A549 [12] it was “<=70%”; in the test with NCI-H460 [13], 10.6%; in the test on NCI-H460 [14] it was 10.4%; with A549 [15] it was 8.5%. Also, the outcome with A549 [7], in the test with A549 [8] and in the test on A549 [9] was inactive. Also, the inhibition entry in the test with A549 [16] was “Dose-dependent effect”. Further, in the test on NCI-H460 [17], the IC50 (as a rule, the concentration that gives 50% inhibition) came out at 0.12 µM. Moreover, the inhibition entry in test [18], in [19] and in test [20] was “Active” each time.
